Assay results collected from several papers.
Each line is one published result; the experiments were not run side by side.
Matrix: plasma

| Structure (SMILES) | system | setting | AUC(0-t) |
| --- | --- | --- | --- |
| O=C(/C=C/c1cccc(S(=O)(=O)Nc2ccccc2)c1)NO | human | intravenous, 1900 mg/m², patients | 72100 ng·h/mL |
| COc1cc2c(Nc3ccc(Br)cc3F)ncnc2cc1OCC1CCN(C)CC1 | human | oral, 65 mg/m², multiple doses, patients | 18900 ng·h/mL |
| CC(C)(O)c1ccccc1-c1ccc2[nH]c(/C=C/c3ccc(C(F)(F)F)cc3)nc2c1 | male human | oral, 120 mg, single dose, fasted, healthy volunteers | 13100 ng·h/mL |
| COc1cc2c(cc1OC)CN(CCc1ccc(NC(=O)c3cc(OC)c(OC)cc3NC(=O)c3cnc4ccccc4c3)cc1)CC2 | human | intravenous, 2 mg/kg, patients | 11.9 µM·h |
| O=C(O)C[C@H](O)C[C@H](O)/C=C/c1c(C2CC2)nc2ccccc2c1-c1ccc(F)cc1 | human | oral, 2 mg, single dose, fasted, healthy volunteers, tablet | 243 ng·h/mL |
| C[C@@H](Nc1cc(F)cc(F)c1)c1cc(C(=O)N(C)C)cc2c(=O)cc(N3CCOCC3)oc12 | human | oral, 180 mg, single dose, patients | 6710 ng·h/mL |
| CC(C)n1cc(C#N)c2cc(-n3cc(C(=O)O)cn3)ccc21 | male human | oral, 600 mg, single dose, fasted, healthy volunteers | 98800 ng·h/mL |
| CCNCCCNC/C=C\CNCCCNCC | human | intravenous, 50 mg, patients, infusion | 79.8 ng·h/mL |
| COc1ccc([C@@H]2CN(C(=O)[C@@H](O)CO)C[C@@]2(C)[C@@H](C)O)cc1OC1CN(c2ccc(C)cn2)C1 | human | oral, 0.5 mg, single dose, healthy volunteers | 188 ng·h/mL |
| Cc1nc(NC(=O)N2CCC[C@H]2C(N)=O)sc1-c1ccnc(C(C)(C)C(F)(F)F)c1 | human | oral, 90 mg, patients | 7600 ng·h/mL |
| NS(=O)(=O)c1ccc(NC(=O)Nc2ccc(F)cc2)cc1 | human | oral, 2000 mg, multiple doses, once daily | 180000 ng·h/mL |
| CCCCC1=NC2(CCCC2)C(=O)N1Cc1ccc(-c2ccccc2S(=O)(=O)Nc2noc(C)c2C)c(COCC)c1 | human | oral, 200 mg, single dose, fasted, healthy volunteers | 58100 ng·h/mL |
| C[C@@H](Oc1ccc(S(C)(=O)=O)cc1C(=O)N1C[C@@H]2C[C@]2(c2cc(C(F)(F)F)on2)C1)C(F)(F)F | human | oral, 25 mg, fasted | 10.8 µM·h |
| C[C@@H](Oc1ccc(S(C)(=O)=O)cc1C(=O)N1C[C@@H]2C[C@]2(c2cc(C(F)(F)F)on2)C1)C(F)(F)F | human | oral, 25 mg | 12 µM·h |
| CO[C@H]1CC[C@H](N2C(=O)CNc3ncc(-c4ccc(C(C)(C)O)nc4)nc32)CC1 | human | oral, 7.5 mg, multiple doses, patients | 299 ng·h/mL |
| CC(=O)Oc1ccccc1C(=O)O | human | oral, 650 mg, healthy volunteers | 2630 ng·h/mL |
| COCCOc1cnc2ccn([C@H](C)c3nnc4c(F)cc(-c5cnn(C)c5)cn34)c(=O)c2c1 | human | oral, 200 mg, multiple doses, once daily, patients | 36900 ng·h/mL |
| FC(F)(F)c1ccc(CNc2ccc(Cc3c[nH]c4ncc(Cl)cc34)cn2)cn1 | human | oral, 800 mg, multiple doses, patients | 22300 ng·h/mL |
| CCO[C@H]1CCN(Cc2c(OC)cc(C)c3[nH]ccc23)[C@H](c2ccc(C(=O)O)cc2)C1 | human | oral, 100 mg, multiple doses, twice daily, patients | 11900 ng·h/mL |
| CO[C@@H]1[C@H](OC(=O)N2CC(CCN3CCOCC3)C2)CC[C@]2(CO2)[C@H]1[C@@]1(C)O[C@@H]1CC=C(C)C | human | subcutaneous, 2.4 mg, single dose, healthy volunteers | 8.07 ng·h/mL |
| OC[C@H]1O[C@@H](c2ccc(Cl)c(Cc3ccc(O[C@H]4CCOC4)cc3)c2)[C@H](O)[C@@H](O)[C@@H]1O | human | oral, 100 mg, single dose | 20 µM·h |
| CCOc1ccc(Cc2cc([C@@H]3S[C@H](CO)[C@@H](O)[C@H](O)[C@H]3O)c(OC)cc2C)cc1 | male human | oral, 5 mg, single dose, fasted, healthy volunteers | 1650 ng·h/mL |
| COc1cc(N2CCC(N3CCN(C)CC3)CC2)ccc1Nc1ncnc(Nc2ccccc2S(=O)(=O)C(C)C)n1 | human | oral, 50 mg, multiple doses, patients | 4640 ng·h/mL |
| C[C@@H]1COCCN1c1cc(C2([S@](C)(=N)=O)CC2)nc(-c2cc[nH]c3nccc2-3)n1 | human | oral, 20 mg, single dose, patients | 6770 ng·h/mL |
| Nc1cc(C(F)(F)F)c(-c2cc(N3CCOCC3)nc(N3CCOCC3)n2)cn1 | human | oral, 50 mg/day, patients | 3830 ng·h/mL |
| Oc1cc(O)c2c(c1)O[C@@H](c1ccc(O)c(O)c1)[C@@H](O)C2 | human | oral, 30 mg, single dose | 6.9 ng·h/mL |
| C#Cc1cccc(Nc2ncnc3cc(OCCOC)c(OCCOC)cc23)c1 | human | oral, 50 mg, multiple doses, once daily, patients | 24.9 µM·h |
| C[C@@]1(c2cc(NC(=O)c3ccc(C#N)cn3)ccc2F)C=CSC(N)=N1 | human | oral, 10 mg, single dose | 1000 ng·h/mL |
